Measured values reported in ChEMBL document CHEMBL1127478 (J Med Chem, 1994).
pKd: −log10 of the molar value. Residues, ends and D or L forms follow the SMILES beside them.

Columns and labels:
Rattus norvegicus [1] = organism: Rattus norvegicus; assay: Inhibition of pressor response to exogenous AVP in the pitched rat preparation; format: functional, organism-based; details: read-out: pA2 (converted)
Procedure, shortened: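 Pressor test in pitched rats. Reported as the negative decadic log of the effective dose (mol/kg) that reduces the effect of a 1×10^-5 mg AVP dose to the level of […] AVP. Values are mean ± SE.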

Rattus norvegicus [2] = organism: Rattus norvegicus; assay: In vitro antiuterotonic activity in rat oxytocic bioassay in the absence of Mg2+; format: functional; details: read-out: pA2 (converted)
Vasopressin V2 receptor = Vasopressin V2 receptor (Bos taurus, UniProt P48044); assay: Inhibition of radioligand [3H]AVP binding to V2 receptor in bovine kidney inner medulla membrane
Sequence of Vasopressin V2 receptor (P48044 whole entry): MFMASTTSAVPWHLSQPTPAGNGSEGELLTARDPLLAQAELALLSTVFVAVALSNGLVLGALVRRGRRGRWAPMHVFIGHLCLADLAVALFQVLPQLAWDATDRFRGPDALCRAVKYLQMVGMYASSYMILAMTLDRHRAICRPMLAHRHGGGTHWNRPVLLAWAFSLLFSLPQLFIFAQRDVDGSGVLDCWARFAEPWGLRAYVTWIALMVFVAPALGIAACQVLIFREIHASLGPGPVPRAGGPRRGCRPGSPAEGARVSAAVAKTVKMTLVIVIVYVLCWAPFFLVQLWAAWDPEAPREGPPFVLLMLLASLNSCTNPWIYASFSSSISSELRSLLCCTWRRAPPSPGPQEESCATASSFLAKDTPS
Procedure, shortened: (§1)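 Competition binding with 10 nM [3H]AVP (17.4 Ci/mmol) and varying concentrations of unlabeled peptide. V1 used rat liver plasma membranes prepared by two-phase polymer separation. V2 used bovine kidney inner medulla membranes prepared by differential centrifugation. Kd came from a weighted nonlinear least-squares fit to logistic curves.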

Vasopressin V1 receptor = Vasopressin V1 receptor (Rattus norvegicus, UniProt P48974+P30560); assay: Inhibition of radioligand [3H]AVP binding to V1 receptor in rat liver plasma membrane; format: cell membranes; procedure, shortened: as §1
Rattus norvegicus [3] = organism: Rattus norvegicus; assay: In vitro antiuterotonic activity in rat oxytocic bioassay in the presence of 1 mM Mg2+; format: functional; details: read-out: pA2 (converted)
Procedure, shortened: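 Isolated rat uterus in medium containing 1 mM Mg2+, with oxytocin-induced contractions challenged by the antagonist.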

Rattus norvegicus [4] = assay: In vivo antiuterotonic activity in the rat uterotonic assay; format: functional, organism-based; details: read-out: pA2 (converted)
[5] = Selectivity aUT/aP ratio of the compound; format: functional
Procedure, shortened: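 Reciprocal of the ratio of effective doses in the uterotonic in vitro test (mol/L) and the pressor test (mol/kg). Where given in parentheses, the reciprocal of the ratio of the uterotonic in vivo dose (mol/kg) to the pressor dose (mol/kg).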

SMILES	Kb (Rattus norvegicus [1]) [nM]	Kb (Rattus norvegicus [2]) [nM]	pKd (Vasopressin V2 receptor)	Kd (Vasopressin V1 receptor) [nM]	Kb (Rattus norvegicus [3]) [nM]	Kb (Rattus norvegicus [4]) [nM]	Ratio [5]
CN(CC(=O)N[C@@H](CCCN=C(N)N)C(=O)NCC(N)=O)C(=O)[C@@H]1CSSC2(CCCCC2)CC(=O)N[C@@H](Cc2ccc(O)cc2)C(=O)N[C@@H](Cc2ccccc2)C(=O)N[C@@H](CCC(N)=O)C(=O)N[C@@H](CC(N)=O)C(=O)N1	11.7	112	–	–	–	–	–
CN(CC(=O)N[C@@H](CCCNC(=N)N)C(=O)NCC(N)=O)C(=O)[C@@H]1CSSC2(CCCCC2)CC(=O)N[C@@H](Cc2ccc(O)cc2)C(=O)N[C@@H](Cc2ccccc2)C(=O)N[C@@H](CCC(N)=O)C(=O)N[C@@H](CC(N)=O)C(=O)N1	–	–	6.62	0.59	–	–	–
CC[C@H](C)[C@@H]1NC(=O)[C@@H](Cc2ccc(OC)cc2)NC(=O)CC2(CCCCC2)SSC[C@@H](C(=O)N2CCC[C@H]2C(=O)N[C@@H](CCCN)C(=O)NCC(N)=O)NC(=O)[C@H](CC(N)=O)NC(=O)[C@H](CCC(N)=O)NC1=O	11	3.02	–	–	–	–	–
CC[C@H](C)[C@@H]1NC(=O)[C@@H](Cc2ccc(OC)cc2)NC(=O)CC2(CCCCC2)SSC[C@@H](C(=O)N(C)CC(=O)N[C@@H](CCCN=C(N)N)C(=O)NCC(N)=O)NC(=O)[C@H](CC(N)=O)NC(=O)[C@H](CCC(N)=O)NC1=O	20	2.51	6.09	2	6.31	31.6	–
NC(=O)CC[C@@H]1NC(=O)[C@H](Cc2ccccc2)NC(=O)[C@H](Cc2ccc(O)cc2)NC(=O)CC2(CCCCC2)SSC[C@H](C(=O)N2CCC[C@H]2C(=O)N[C@@H](CCCN=C(N)N)C(=O)NCC(N)=O)NC(=O)[C@H](CC(N)=O)NC1=O	–	–	–	–	–	–	0.6
CC[C@H](C)[C@@H]1NC(=O)[C@@H](Cc2c[nH]c3ccccc23)NC(=O)CC2(CCCCC2)SSC[C@@H](C(=O)N(C)CC(=O)N[C@@H](CCCN=C(N)N)C(=O)NCC(N)=O)NC(=O)[C@H](CC(N)=O)NC(=O)[C@H](CCC(N)=O)NC1=O (HELM PEPTIDE1{[dW].I.Q.N.C.[Sar].R.G.[am]}|CHEM1{[O=C(CC1(S[*:2])CCCCC1)[*:1]]}$PEPTIDE1,CHEM1,1:R1-1:R1|PEPTIDE1,CHEM1,5:R3-1:R2$$$V2.0)	31.6	12.6	3.52	3.8	20	31.6	–
CC[C@H](C)C1NC(=O)CC2(CCCCC2)SSC[C@@H](C(=O)N(C)CC(=O)N[C@@H](CCCN=C(N)N)C(=O)NCC(N)=O)NC(=O)[C@H](CC(N)=O)NC(=O)[C@H](CCC(N)=O)NC(=O)[C@H](Cc2ccccc2)NC1=O (stereo in doubt)	63.1	31.6	6.74	8.28	100	251	–
CN(CC(=O)N[C@@H](CCCN=C(N)N)C(=O)NCC(N)=O)C(=O)[C@@H]1CSSC2(CCCCC2)CC(=O)NC(Cc2ccccc2)C(=O)NC(Cc2ccccc2)C(=O)N[C@@H](CCC(N)=O)C(=O)N[C@@H](CC(N)=O)C(=O)N1 (stereo in doubt)	15.8	7.94	7.01	0.96	–	25.1	2
CN(CC(=O)N[C@@H](CCCN=C(N)N)C(=O)NCC(N)=O)C(=O)[C@@H]1CSSC2(CCCCC2)CC(=O)NC(Cc2ccc(O)cc2)C(=O)N[C@@H](Cc2ccccc2)C(=O)N[C@@H](CCC(N)=O)C(=O)N[C@@H](CC(N)=O)C(=O)N1 (stereo in doubt)	10	10	6.64	0.22	–	100	–
CC[C@H](C)[C@@H]1NC(=O)C(Cc2ccccc2)NC(=O)CC2(CCCCC2)SSC[C@H](C(=O)N(C)CC(=O)N[C@@H](CCCN=C(N)N)C(=O)NCC(N)=O)NC(=O)[C@H](CC(N)=O)NC(=O)[C@H](CCC(N)=O)NC1=O (stereo in doubt)	100	10	6.51	8.28	10	39.8	10
CCOc1ccc(CC2NC(=O)CC3(CCCCC3)SSC[C@H](C(=O)N(C)CC(=O)N[C@@H](CCCN=C(N)N)C(=O)NCC(N)=O)NC(=O)[C@H](CC(N)=O)NC(=O)[C@H](CCC(N)=O)NC(=O)[C@H]([C@@H](C)CC)NC2=O)cc1 (stereo in doubt)	398	5.01	7.46	13.1	7.94	31.6	80
CCOc1ccc(CC2NC(=O)CC3(CCCCC3)SSC[C@@H](C(=O)N(C)CC(=O)N[C@@H](CCCN=C(N)N)C(=O)NCC(N)=O)NC(=O)[C@H](CC(N)=O)NC(=O)[C@H](CCC(N)=O)NC(=O)[C@H](Cc3ccccc3)NC2=O)cc1 (stereo in doubt)	10	3.98	7.54	0.32	–	79.4	2.5
CC[C@H](C)[C@@H]1NC(=O)C(Cc2ccccc2)NC(=O)CCSSC[C@H](C(=O)N(C)CC(=O)N[C@@H](CCCN=C(N)N)C(=O)NCC(N)=O)NC(=O)[C@H](CC(N)=O)NC(=O)[C@H](CCC(N)=O)NC1=O (stereo in doubt) [listing 1 of 2 here]	398	5.01	–	–	10	39.8	–
CC[C@H](C)[C@@H]1NC(=O)C(Cc2ccccc2)NC(=O)CCSSC[C@H](C(=O)N(C)CC(=O)N[C@@H](CCCN=C(N)N)C(=O)NCC(N)=O)NC(=O)[C@H](CC(N)=O)NC(=O)[C@H](CCC(N)=O)NC1=O (stereo in doubt) [listing 2 of 2 here]	–	–	6.38	50.1	–	–	–
